Test results as given in ChEMBL document CHEMBL1154285, “Meroterpenes from Dichrostachys cinerea inhibit protein farnesyl transferase activity” (J Nat Prod, 2009).

Key:
[1] = Inhibition of rat farnesyl transferase after 30 mins
Summary of the method: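 Rat PFTase at 10 nM, added last to start the reaction, in 50 mM Tris/HCl pH 7.5 with 5 mM MgCl2, 5 mM DTT, 0.1 mM ZnCl2 and 0.2% octyl-β-D-glucopyranoside. Substrates were 10 µM GCVLS-dansyl and 10 µM farnesyl pyrophosphate. Compounds from 0.3 nM to 100 µM, 1% DMSO final, in triplicate. Incubation 30 min at 37 °C; fluorescence read at ex 340/em 505 nm. IC50 from sigmoidal dose-response fit.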

[2] = Cytotoxicity against human WM266.4 cells after 72 hrs by ATP lite assay; assay type: functional, WM 266-4
Summary of the method: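 Metastatic melanoma WM 266-4 cells (ATCC), 5000 per well, in RPMI with 10% FBS, 50 µg/mL streptomycin and 50 U/mL penicillin. Compounds were present for 72 h at 1% DMSO final, in triplicate. Viability was read by ATPLite luminescence. IC50 from sigmoidal dose-response fit.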

COC1=CC(=O)[C@@]2(c3cc(=O)c4c(O)cc(O)cc4o3)[C@H](C[C@]3(O)[C@@]4(C)C[C@@H](O)CC(C)(C)[C@@H]4CC[C@@]3(C)O)C(C)=CC[C@H]2C1=O
IC50 [1]: 17 µM | Activity [2]: >10 µM

C=C1[C@@H](O)C[C@H]2[C@](C)(CO)CCC[C@]2(C)[C@H]1C[C@@H]1C(C)=CC[C@H]2C(=O)C(OC)=CC(=O)[C@@]12c1cc(=O)c2c(O)cc(O)cc2o1 [DICHROSTACHINE A]
IC50 [1]: 10 µM | Activity [2]: >10 µM

C=C1[C@@H](O)C[C@H]2C(C)(C)C[C@H](O)C[C@]2(C)[C@H]1C[C@@H]1C(C)=CC[C@H]2C(=O)C(OC)=CC(=O)[C@@]12c1cc(=O)c2c(O)cc(O)cc2o1 [DICHROSTACHINE B]
IC50 [1]: 40 µM | Activity [2]: >10 µM

C=C1[C@@H](O)C[C@H]2C(C)(C)CCC[C@]2(C)[C@H]1C[C@@H]1C(C)=CC[C@H]2C(=O)C(OC)=CC(=O)[C@@]12c1cc(=O)c2c(O)cc(O)cc2o1 [DICHROSTACHINE C]
IC50 [1]: 5.7 µM | Activity [2]: >10 µM

C=C1[C@@H](O)C[C@H]2C(C)(C)C[C@H](O)C[C@]2(C)[C@@]1(O)C[C@@H]1C(C)=CC[C@H]2C(=O)C(OC)=CC(=O)[C@@]12c1cc(=O)c2c(O)cc(O)cc2o1 [DICHROSTACHINE D]
IC50 [1]: 86 µM | Activity [2]: >10 µM

C=C1[C@@H](O)C[C@@H]2[C@](C)(CCC[C@@]2(C)C(=O)O)[C@H]1C[C@@H]1C(C)=CC[C@H]2C(=O)C(OC)=CC(=O)[C@@]12c1cc(=O)c2c(O)cc(O)cc2o1 [DICHROSTACHINE E]
IC50 [1]: 40 µM | Activity [2]: >10 µM

C=C1[C@@H](O)C[C@@H]2[C@](C)(CCC[C@@]2(C)C=O)[C@H]1C[C@@H]1C(C)=CC[C@H]2C(=O)C(OC)=CC(=O)[C@@]12c1cc(=O)c2c(O)cc(O)cc2o1 [DICHROSTACHINE H]
IC50 [1]: 1.8 µM | Activity [2]: >10 µM

C=C1C(=O)C[C@H]2C(C)(C)CCC[C@]2(C)[C@H]1C[C@@H]1C(C)=CC[C@H]2C(=O)C(OC)=CC(=O)[C@@]12c1cc(=O)c2c(O)cc(O)cc2o1 [DICHROSTACHINE L]
IC50 [1]: 3.2 µM | Activity [2]: >10 µM

C=C1C(=O)C[C@H]2C(C)(C)CCC[C@]2(C)[C@H]1C[C@@H]1C(C)=CC[C@H]2C(=O)C(OC)=CC(=O)[C@@]12c1cc(=O)c2c(O)cc(OC)cc2o1 [DICHROSTACHINE M]
IC50 [1]: 3 µM | Activity [2]: 3.1 µM

C=C1C(=O)C[C@H]2C(C)(C)C[C@H](O)C[C@]2(C)[C@@]1(O)C[C@@H]1C(C)=CC[C@H]2C(=O)C(OC)=CC(=O)[C@@]12c1cc(=O)c2c(O)cc(OC)cc2o1 [DICHROSTACHINE N]
Activity [2]: 2.8 µM

C=C1[C@@H](O)C[C@H]2C(C)(C)CCC[C@]2(C)[C@H]1C[C@@H]1C(C)=CC[C@H]2C(O)C(OC)=CC(=O)[C@@]12c1cc(=O)c2c(O)cc(O)cc2o1 (stereo not given in full) [DICHROSTACHINE O]
IC50 [1]: 25 µM | Activity [2]: >10 µM

C=C1[C@@H](O)C[C@H]2C(C)(C)CCC[C@]2(C)[C@H]1C[C@@H]1C(C)=CC[C@H]2C(O)C(=O)C=C[C@@]12c1cc(=O)c2c(O)cc(O)cc2o1 (stereo not given in full) [DICHROSTACHINE P]
IC50 [1]: 7 µM | Activity [2]: >10 µM

NC(=O)N1CCC(CC(=O)N2CCC([C@H]3c4ncc(Br)cc4CCc4cc(Cl)cc(Br)c43)CC2)CC1 [LONAFARNIB]
IC50 [1]: 0.1 µM | Activity [2]: >10 µM
